According to ChEMBL document CHEMBL4765243, “Discovery of Novel Bromophenol-Thiosemicarbazone Hybrids as Potent Selective Inhibitors of Poly(ADP-ribose) Polymerase-1 (PARP-1) for Use in Cancer” (J Med Chem, 2019):

Legend:
[1] = target: T1, Poly [ADP-ribose] polymerase 1 (Homo sapiens, UniProt P09874); conditions: dose 100.0 nM, time 30.0 min
Caco-2 [2] = assay: Antiproliferative activity against human Caco-2 cells assessed as cell growth inhibition at 20 uM incubated for 48 hrs by MTT assay relative to control; assay type: functional
SK-OV-3 [3] = assay: Antiproliferative activity against human SK-OV-3 cells assessed as cell growth inhibition incubated for 48 hrs by MTT assay; assay type: functional, cell-based; conditions: SK-OV-3, 48 h
Procedure, shortened: (§1)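 Cells seeded in 96-well plates and exposed to compounds for 48 h; viability read by MTT. Each experiment repeated three times. SK-OV-3 grown in McCOY's 5A, Bel-7402 and HL-7702 in RPMI-1640, HepG2 in DMEM, Caco-2 in MEM.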

HepG2 [4] = assay: Antiproliferative activity against human HepG2 cells assessed as cell growth inhibition incubated for 48 hrs by MTT assay; assay type: functional, cell-based; conditions: HepG2, 48 h
Procedure, shortened: as §1

[5] = Cytotoxicity against human HL7702 cells assessed as cell growth inhibition at 20 uM incubated for 48 hrs by MTT assay relative to control; assay type: cell-based; conditions: HL7702 (L02) cells
[6] = target: Poly [ADP-ribose] polymerase 2 (Homo sapiens, UniProt Q9UGN5); assay: Inhibition of human recombinant N-terminal GST-tagged PARP-2 expressed in Baculovirus infected Sf9 cells assessed as reduction in NAD+-dependent ADP ribosylation using histone mixture (H2A and H2B) as substrate in presence of activated DNA incubated for 30 mins by chemiluminescence assay
Chain of Poly [ADP-ribose] polymerase 2 (Q9UGN5 whole entry): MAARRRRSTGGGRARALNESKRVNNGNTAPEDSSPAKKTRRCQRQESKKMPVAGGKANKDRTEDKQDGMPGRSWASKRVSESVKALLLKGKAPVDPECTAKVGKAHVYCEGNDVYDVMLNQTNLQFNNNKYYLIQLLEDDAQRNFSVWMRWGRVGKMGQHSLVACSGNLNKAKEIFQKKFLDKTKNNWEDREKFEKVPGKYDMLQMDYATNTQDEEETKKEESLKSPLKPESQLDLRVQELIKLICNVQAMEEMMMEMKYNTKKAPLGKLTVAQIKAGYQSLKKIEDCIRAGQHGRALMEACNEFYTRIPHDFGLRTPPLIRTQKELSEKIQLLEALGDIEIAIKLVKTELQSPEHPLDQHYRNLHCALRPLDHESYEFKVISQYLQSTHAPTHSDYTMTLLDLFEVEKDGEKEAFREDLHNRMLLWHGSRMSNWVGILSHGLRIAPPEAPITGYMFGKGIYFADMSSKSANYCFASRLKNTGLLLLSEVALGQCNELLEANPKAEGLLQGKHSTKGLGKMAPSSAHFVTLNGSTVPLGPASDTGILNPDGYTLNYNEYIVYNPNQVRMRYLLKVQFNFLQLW

SK-OV-3 [7] = assay: Antiproliferative activity against human SK-OV-3 cells assessed as cell growth inhibition at 20 uM incubated for 48 hrs by MTT assay relative to control; assay type: functional
HepG2 [8] = assay: Antiproliferative activity against human HepG2 cells assessed as cell growth inhibition at 20 uM incubated for 48 hrs by MTT assay relative to control; assay type: functional
L02 = assay: Cytotoxicity against human HL7702 cells assessed as cell growth inhibition incubated for 48 hrs by MTT assay; assay type: cell-based; conditions: L02, 48 h
Procedure, shortened: as §1

[9] = Selectivity index, ratio of IC50 for inhibition of human recombinant N-terminal GST-tagged PARP-2 to IC50 for inhibition of human recombinant GST-tagged PARP-1
Bel-7402 [10] = assay: Antiproliferative activity against human Bel-7402 cells assessed as cell growth inhibition at 20 uM incubated for 48 hrs by MTT assay relative to control; assay type: functional
Caco-2 [11] = assay: Antiproliferative activity against human Caco-2 cells assessed as cell growth inhibition incubated for 48 hrs by MTT assay; assay type: functional, cell-based; conditions: Caco-2, 48 h
Procedure, shortened: as §1

Bel-7402 [12] = assay: Antiproliferative activity against human Bel-7402 cells assessed as cell growth inhibition incubated for 48 hrs by MTT assay; assay type: functional, cell-based; conditions: Bel-7402, 48 h
Procedure, shortened: as §1

[13] = target: T1, Poly [ADP-ribose] polymerase 1; assay: Inhibition of human recombinant GST-tagged PARP-1 expressed in Escherichia coli assessed as reduction in NAD+-dependent ADP ribosylation incubated for 30 mins in presence and NAD by resazurin dye based fluorescence analysis
[14] = Toxicity in Balb/c nude mouse xenografted with human SKOV3 cells assessed as change in body weight at 25 mg/kg, po for 21 days and measured every third day; assay type: organism-based; conditions: in vivo, 504 h, time 21 day
Procedure, shortened: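 Female BALB/c nu/nu mice, 6-8 weeks old, kept under SPF conditions. Each received 5×10^6 SK-OV-3 cells s.c. At 80–120 mm3 tumour volume, mice were split into four groups (n=6). […] Caliper measurement every three days; volume = X × (Y2/2).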

T1 sequence (P09874 whole entry): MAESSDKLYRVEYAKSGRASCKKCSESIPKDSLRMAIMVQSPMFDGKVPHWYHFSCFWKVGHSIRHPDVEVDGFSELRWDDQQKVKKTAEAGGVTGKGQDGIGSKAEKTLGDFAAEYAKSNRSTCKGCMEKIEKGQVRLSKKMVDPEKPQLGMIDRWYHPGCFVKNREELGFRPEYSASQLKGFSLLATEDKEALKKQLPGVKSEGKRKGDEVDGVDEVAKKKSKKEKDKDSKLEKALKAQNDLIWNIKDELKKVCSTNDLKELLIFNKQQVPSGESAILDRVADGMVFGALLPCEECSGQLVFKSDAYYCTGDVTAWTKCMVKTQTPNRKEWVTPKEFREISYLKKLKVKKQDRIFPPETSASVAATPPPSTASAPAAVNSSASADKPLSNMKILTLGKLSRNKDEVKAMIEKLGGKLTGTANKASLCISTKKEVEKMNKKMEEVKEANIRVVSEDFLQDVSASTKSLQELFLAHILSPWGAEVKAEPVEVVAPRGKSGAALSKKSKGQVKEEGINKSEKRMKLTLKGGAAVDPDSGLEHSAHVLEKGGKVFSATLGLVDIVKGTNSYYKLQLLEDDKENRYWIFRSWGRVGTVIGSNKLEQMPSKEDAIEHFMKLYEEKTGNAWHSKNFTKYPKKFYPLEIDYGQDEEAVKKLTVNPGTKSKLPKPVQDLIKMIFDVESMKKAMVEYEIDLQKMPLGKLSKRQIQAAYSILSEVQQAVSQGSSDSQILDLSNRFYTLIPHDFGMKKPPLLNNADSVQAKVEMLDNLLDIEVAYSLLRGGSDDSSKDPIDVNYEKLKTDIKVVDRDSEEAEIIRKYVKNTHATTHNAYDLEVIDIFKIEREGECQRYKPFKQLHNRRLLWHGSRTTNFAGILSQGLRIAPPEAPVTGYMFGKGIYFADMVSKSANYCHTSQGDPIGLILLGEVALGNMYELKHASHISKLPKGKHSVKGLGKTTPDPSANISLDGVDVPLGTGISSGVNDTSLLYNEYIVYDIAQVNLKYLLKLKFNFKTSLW

`COc1cc(/C=N/NC(=S)NCCCN2CCOCC2)c(Br)c(Br)c1OC` showed an inhibition [1] of 51.5%, an inhibition at 20 µM (Caco-2 [2]) of 45.9% and an IC50 (SK-OV-3 [3]) of 18.2 µM. It also gave an IC50 (HepG2 [4]) of 26.3 µM, an inhibition at 48 h, 20 µM [5] of 51% and an IC50 [6] greater than 1 µM. For the same molecule, the inhibition at 20 µM (SK-OV-3 [7]) was 71.5%, the inhibition at 20 µM (HepG2 [8]) was 40.2% and the IC50 (L02) was 28.9 µM. For the same molecule, the Ratio IC50 [9] was greater than 5.37, the inhibition at 20 µM (Bel-7402 [10]) was 89.7% and the IC50 (Caco-2 [11]) was 15.9 µM. It also gave an IC50 (Bel-7402 [12]) of 24 µM and an IC50 [13] of 0.186 µM.

For `O=C(c1cc(Cc2n[nH]c(=O)c3ccccc23)ccc1F)N1CCN(C(=O)C2CC2)CC1` [OLAPARIB], the Activity [14] was “Non-Toxic”, the IC50 (SK-OV-3 [3]) was 3.15 µM and the IC50 (HepG2 [4]) was 42.4 µM. It also gave an IC50 (L02) of 25.8 µM, an IC50 (Caco-2 [11]) of 65.5 µM and an IC50 (Bel-7402 [12]) of 35.5 µM.

For `CCOC(=O)c1ccc(NC(=S)N/N=C/c2cc(OC)c(OC)c(Br)c2Br)cc1`, the inhibition [1] was 72.2%, the inhibition at 20 µM (Caco-2 [2]) was 76.5% and the IC50 (SK-OV-3 [3]) was 15.6 µM. The IC50 (HepG2 [4]) was 10.5 µM, the inhibition at 48 h, 20 µM [5] was 97.7% and the IC50 [6] was greater than 1 µM. For the same molecule, the inhibition at 20 µM (SK-OV-3 [7]) was 70%, the inhibition at 20 µM (HepG2 [8]) was 73% and the IC50 (L02) was 9.96 µM. It also gave a Ratio IC50 [9] greater than 17.2, an inhibition at 20 µM (Bel-7402 [10]) of 71.9% and an IC50 (Caco-2 [11]) of 11.3 µM. It also gave an IC50 (Bel-7402 [12]) of 6.89 µM and an IC50 [13] of 0.0583 µM.
